From ChEMBL document CHEMBL1629436, “Synthesis and biological evaluation of new camptothecin derivatives obtained by modification of position 20” (Bioorg Med Chem, 2010)
Values belong to the compound of their own block, whether it stands above or below them. Activity calls are given as the source filed them. The calls are words filed in the database; no cut-off is given here.

What was measured:
yA7 [1] = test: Cytotoxicity against mouse yA7 cells after 24 to 96 hrs by MTS assay; assay type: functional, cell-based
Procedure, shortened: (§1)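 Mouse transgenic lines plated at 10^3 cells/well and left 24 h to attach. Drugs diluted in medium were added for 24 or 96 h. CellTiter 96 AQueous One (MTS) reagent was then added for 1 h at 37 °C, with absorbance read at 490 nm. Each condition was run in quintuplicate, and cytotoxicity was expressed as percent of controls.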

Mus musculus [2] = organism: Mus musculus; test: Cytotoxicity against mouse betaD5 cells after 24 to 96 hrs by MTS assay; assay type: functional, cell-based; procedure, shortened: as §1
Craf/Cmyc [3] = test: Cytotoxicity against mouse Craf/Cmyc cells after 24 to 96 hrs by MTS assay; assay type: functional, cell-based; procedure, shortened: as §1
yD12 [4] = test: Induction apoptosis in mouse yD12 cells assessed as ROS production at 10 uM/L using DCFH-DA by flow cytometry relative to control; assay type: functional, cell-based
Procedure, shortened: (§2)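 Transgenic mouse cells exposed to compound at 10 µmol/L. ROS generation was measured by flow cytometry using the probe DCFH-DA.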

A2B1 = test: Cytotoxicity against mouse A2B1 cells after 24 to 96 hrs by MTS assay; assay type: functional, cell-based; procedure, shortened: as §1
yD12 [5] = test: Cytotoxicity against mouse yD12 cells after 24 to 96 hrs by MTS assay; assay type: functional, cell-based; procedure, shortened: as §1
A2C12 [6] = test: Induction apoptosis in mouse A2C12 cells assessed as ROS production at 10 uM/L using DCFH-DA by flow cytometry relative to control; assay type: functional, cell-based; procedure, shortened: as §2
yA7 [7] = test: Induction apoptosis in mouse yA7 cells assessed as ROS production at 10 uM/L using DCFH-DA by flow cytometry relative to control; assay type: functional, cell-based; procedure, shortened: as §2
A2C12 [8] = test: Cytotoxicity against mouse A2C12 cells after 24 to 96 hrs by MTS assay; assay type: functional, cell-based; procedure, shortened: as §1
Craf/Cmyc [9] = test: Induction apoptosis in mouse Craf/Cmyc cells assessed as ROS production at 10 uM/L using DCFH-DA by flow cytometry relative to control; assay type: functional, cell-based; procedure, shortened: as §2
Mus musculus [10] = organism: Mus musculus; test: Cytotoxicity against mouse betaD10 cells after 24 to 96 hrs by MTS assay; assay type: functional, cell-based; procedure, shortened: as §1
yD1 = test: Induction apoptosis in mouse yD1 cells assessed as ROS production at 10 uM/L using DCFH-DA by flow cytometry relative to control; assay type: functional, cell-based; procedure, shortened: as §2
yB8 [11] = test: Induction apoptosis in mouse yB8 cells assessed as ROS production at 10 uM/L using DCFH-DA by flow cytometry relative to control; assay type: functional, cell-based; procedure, shortened: as §2
yA3 [12] = test: Induction apoptosis in mouse yA3 cells assessed as ROS production at 10 uM/L using DCFH-DA by flow cytometry relative to control; assay type: functional, cell-based; procedure, shortened: as §2
B3 [13] = test: Induction apoptosis in mouse B3 cells assessed as ROS production at 10 uM/L using DCFH-DA by flow cytometry relative to control; assay type: functional, cell-based; procedure, shortened: as §2
HUVEC [14] = test: Antiangiogenic activity in HUVEC cocultured with human PaSMC assessed as reduction of total tube length at 125 nM after 72 hrs; assay type: functional; design: scale not given: the % may be the effect or the level left
Procedure, shortened: (§3)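 Primary HUVEC (passage 5, retrovirally labelled with RFP) and pulmonary artery vSMC (passage 5) co-seeded at 5×10^4 PaSMC plus 10×10^3 HUVEC per well in EGM-2, briefly spun at 200 g, attached 3 h. Compounds were then added at final 2–200 nM, two replicates per concentration. Networks formed over 72 h at 37 °C, 5% CO2, followed by automated imaging and image analysis of tube formation.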

Nucleic Acid = test: Binding affinity to salmon testes DNA by linear flow dichroism analysis; assay type: nucleic-acid assay; settings: Salmonidae
Procedure, shortened: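 Salmon testes DNA (1.9 × 10^-3 M) in ETN buffer (10 mM Tris, 10 mM NaCl, 1 mM EDTA, pH 7). Linear dichroism spectra were recorded at 25 °C over a range of [drug]/[DNA] ratios on a spectropolarimeter converted for LD.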

HeLa = test: Cytotoxicity against human HeLa cells after 72 hrs by trypan blue assay; assay type: functional, cell-based
Procedure, shortened: (§4)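 A-431, HeLa and HL-60 cells at 4×10^4 per well, incubated 24 h. HeLa and A-431 then received fresh medium. Graded compound concentrations were added for a further 72 h at 37 °C, 5% CO2. Viability was counted by Trypan blue exclusion. IC50 is the concentration giving 50% reduction in cell number versus control: ≥3 independent experiments, triplicate samples, mean ± SD.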

yA3 [15] = test: Cytotoxicity against mouse yA3 cells after 24 to 96 hrs by MTS assay; assay type: functional, cell-based; procedure, shortened: as §1
HUVEC [16] = test: Antiangiogenic activity in HUVEC cocultured with human PaSMC assessed as morphological changes up to 200 nM after 72 hrs; assay type: functional, cell-based; procedure, shortened: as §3
A-431 = test: Cytotoxicity against human A431 cells after 72 hrs by trypan blue assay; assay type: functional, cell-based; settings: A-431, 72 h; procedure, shortened: as §4
B3 [17] = test: Cytotoxicity against mouse B3 cells after 24 to 96 hrs by MTS assay; assay type: functional, cell-based; procedure, shortened: as §1
[18] = biological target: DNA topoisomerase 2-alpha (Homo sapiens) (UniProt P11388); test: Inhibition of human recombinant topoisomerase 2alpha-mediated relaxation of supercoiled pBR322 at up to 100 uM after 60 mins using ethidium bromide staining by agarose gel electrophoresis
Procedure, shortened: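 Supercoiled pBR322 (0.25 µg) with 1 U human recombinant topoisomerase IIα and test compound, 60 min at 37 °C in 20 µl reaction buffer. Stopped with SDS/bromophenol blue/glycerol plus 50 µg/mL proteinase K, 30 min at 37 °C. Separated on 1% agarose at room temperature, ethidium bromide stained (1 µg/mL, TAE), UV-visualized.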

Mus musculus [19] = organism: Mus musculus; test: Induction apoptosis in mouse betaD10 cells assessed as ROS production at 10 uM/L using DCFH-DA by flow cytometry relative to control; assay type: functional, cell-based; procedure, shortened: as §2
Mus musculus [20] = organism: Mus musculus; test: Induction apoptosis in mouse betaD5 cells assessed as ROS production at 10 uM/L using DCFH-DA by flow cytometry relative to control; assay type: functional, cell-based; procedure, shortened: as §2
Bos taurus = organism: Bos taurus; test: Inhibition of calf thymus topoisomerase 1-mediated relaxation of supercoiled pBR322 at 100 uM after 60 mins using ethidium bromide staining by agarose gel electrophoresis
Procedure, shortened: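 Supercoiled pBR322 (0.25 µg) with 2 U calf thymus topoisomerase I and test compound, 60 min at 37 °C in 20 µl reaction buffer. Stopped with SDS/bromophenol blue/glycerol plus 50 µg/mL proteinase K, 30 min at 37 °C. Run on 1% agarose at room temperature, stained with ethidium bromide 1 µg/mL in TAE, imaged under UV.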

HL-60 = test: Cytotoxicity against human HL60 cells after 72 hrs by trypan blue assay; assay type: functional, cell-based; settings: HL-60, 72 h; procedure, shortened: as §4
yB8 [21] = test: Cytotoxicity against mouse yB8 cells after 24 to 96 hrs by MTS assay; assay type: functional, cell-based; procedure, shortened: as §1
[22] = Induction apoptosis in mouse Craf/Cmyc cells assessed as relative caspase activity at 10 uM/L after 2 hrs by rhodamine 110 fluorescence assay; assay type: functional
Procedure, shortened: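 Cells were pretreated with compound (10 µmol/L) for 2 h. The cell-permeable caspase substrate (Asp)2-rhodamine 110 (10 µmol/L) was then added for 2 h more. Caspase cleavage releases fluorescent rhodamine 110, and the read-out was mean fluorescence.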

Sequence of DNA topoisomerase 2-alpha (Homo sapiens) (P11388 whole entry): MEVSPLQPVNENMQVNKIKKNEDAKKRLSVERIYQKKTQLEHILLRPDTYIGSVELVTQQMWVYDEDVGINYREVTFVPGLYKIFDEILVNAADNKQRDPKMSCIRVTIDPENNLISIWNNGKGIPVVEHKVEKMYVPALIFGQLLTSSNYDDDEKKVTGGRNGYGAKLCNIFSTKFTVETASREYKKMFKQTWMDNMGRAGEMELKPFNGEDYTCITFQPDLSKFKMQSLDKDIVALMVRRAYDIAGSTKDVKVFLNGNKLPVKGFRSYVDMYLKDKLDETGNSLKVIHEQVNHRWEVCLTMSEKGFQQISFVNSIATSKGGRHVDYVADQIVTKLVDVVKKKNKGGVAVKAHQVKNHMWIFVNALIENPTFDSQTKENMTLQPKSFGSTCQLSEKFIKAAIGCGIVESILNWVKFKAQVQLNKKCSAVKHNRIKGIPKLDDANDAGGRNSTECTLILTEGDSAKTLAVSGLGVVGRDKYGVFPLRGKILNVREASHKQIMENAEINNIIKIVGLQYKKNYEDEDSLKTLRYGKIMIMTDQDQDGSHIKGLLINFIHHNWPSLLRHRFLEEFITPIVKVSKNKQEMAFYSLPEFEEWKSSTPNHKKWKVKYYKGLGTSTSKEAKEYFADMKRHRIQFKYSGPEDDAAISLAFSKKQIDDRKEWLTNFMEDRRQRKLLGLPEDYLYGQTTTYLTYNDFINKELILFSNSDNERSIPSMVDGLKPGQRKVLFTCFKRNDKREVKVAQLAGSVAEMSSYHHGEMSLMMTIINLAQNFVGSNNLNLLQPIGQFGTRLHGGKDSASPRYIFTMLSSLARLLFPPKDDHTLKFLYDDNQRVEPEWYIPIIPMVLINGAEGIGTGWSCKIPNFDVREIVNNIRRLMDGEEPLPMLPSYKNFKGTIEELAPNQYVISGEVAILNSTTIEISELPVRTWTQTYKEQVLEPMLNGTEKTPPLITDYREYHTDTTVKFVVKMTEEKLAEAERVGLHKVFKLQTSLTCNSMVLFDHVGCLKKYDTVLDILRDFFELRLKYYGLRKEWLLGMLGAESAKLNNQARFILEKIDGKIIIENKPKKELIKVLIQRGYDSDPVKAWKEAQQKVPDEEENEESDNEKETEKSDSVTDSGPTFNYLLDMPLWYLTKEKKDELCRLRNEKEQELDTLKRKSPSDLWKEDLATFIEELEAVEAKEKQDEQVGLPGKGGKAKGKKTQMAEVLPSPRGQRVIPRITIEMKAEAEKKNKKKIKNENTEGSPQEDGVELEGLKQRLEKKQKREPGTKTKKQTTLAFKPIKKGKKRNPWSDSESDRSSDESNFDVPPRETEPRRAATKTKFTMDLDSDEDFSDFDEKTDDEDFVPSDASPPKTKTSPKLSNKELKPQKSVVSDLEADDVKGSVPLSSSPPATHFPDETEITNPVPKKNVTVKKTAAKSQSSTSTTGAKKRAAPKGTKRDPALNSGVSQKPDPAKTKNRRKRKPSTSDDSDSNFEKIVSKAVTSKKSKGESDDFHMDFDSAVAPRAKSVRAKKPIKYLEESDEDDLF

Activity (Nucleic Acid): inactive
Activity [18]: inactive
Activity (Bos taurus): inactive
Compound: CC[C@@]1(OC(=O)NCCNC(=O)CCCSSCCCC(=O)NCCNC(=O)O[C@]2(CC)C(=O)OCc3c2cc2n(c3=O)Cc3cc4ccccc4nc3-2)C(=O)OCc2c1cc1n(c2=O)Cc2cc3ccccc3nc2-1
Activity (yA7 [1]): Active
Activity (Mus musculus [2]): Active
Activity (Craf/Cmyc [3]): Active
Activity (yD12 [4]): Active
Activity (A2B1): Active
Activity (yD12 [5]): Active
Activity (A2C12 [6]): Active
Activity (yA7 [7]): Active
Activity (A2C12 [8]): Active
Activity (Craf/Cmyc [9]): Active
Activity (Mus musculus [10]): Active
Activity (yD1): Active
Activity (yB8 [11]): Active
Activity (yA3 [12]): Active
Activity (B3 [13]): Active
Activity (HUVEC [14]): 50%
IC50 (HeLa): 0.17 µM
Activity (yA3 [15]): Active
Activity (HUVEC [16]): inactive
IC50 (A-431): 0.03 µM
Activity (B3 [17]): Active
Activity (Mus musculus [19]): Active
Activity (Mus musculus [20]): Active
IC50 (HL-60): 0.29 µM
Activity (yB8 [21]): Active

Activity (Nucleic Acid): inactive
Activity [18]: inactive
Activity (Bos taurus): inactive
Compound: CC[C@@]1(OC(=O)NCCNC(=O)CCCCCCCCC(=O)NCCNC(=O)O[C@]2(CC)C(=O)OCc3c2cc2n(c3=O)Cc3cc4ccccc4nc3-2)C(=O)OCc2c1cc1n(c2=O)Cc2cc3ccccc3nc2-1
Activity (yA7 [1]): Active
Activity (Mus musculus [2]): Active
Activity (Craf/Cmyc [3]): Active
Activity (A2B1): Active
Activity (yD12 [5]): Active
Activity (A2C12 [6]): Active
Activity (A2C12 [8]): Active
Activity (Craf/Cmyc [9]): Active
Activity (Mus musculus [10]): Active
Activity (yD1): Active
Activity (yA3 [12]): Active
Activity (B3 [13]): Active
IC50 (HeLa): 0.3 µM
Activity (yA3 [15]): Active
IC50 (A-431): 0.08 µM
Activity (B3 [17]): Active
fold change (FC) [22]: 8
Activity (Mus musculus [20]): Active
IC50 (HL-60): 0.42 µM
Activity (yB8 [21]): Active
